Data from ChEMBL document CHEMBL2029242 (J Med Chem, 2012).
pEC50, pKd: −log10 of the molar value.

Tests used:
[1] = Oral bioavailability in Sprague-Dawley rat at 10 mg/kg; assay type: ADME, organism-based; settings: in vivo
In short: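 Male Sprague-Dawley rats (250–350 g, jugular-catheterized) received a single dose either iv at 1 mg/kg in 3:1 PEG400/water (n = 2) or po at 10 mg/kg in Pharmatek #6 (n = 3). Plasma was sampled at 5 min (iv only), 15 and 30 min, and 1, 2, 4, 6 and 24 h. Samples were analyzed by LC-MS/MS after acetonitrile precipitation. Parameters came from noncompartmental linear-trapezoidal analysis of individual animals.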

[2] = target: ALK tyrosine kinase receptor (Homo sapiens, UniProt Q9UM73); assay: Inhibition of ALK in human HEK293 cells after 1 hr by competition binding assay; assay type: cell-based
ALK tyrosine kinase receptor, sequence (Q9UM73 whole entry): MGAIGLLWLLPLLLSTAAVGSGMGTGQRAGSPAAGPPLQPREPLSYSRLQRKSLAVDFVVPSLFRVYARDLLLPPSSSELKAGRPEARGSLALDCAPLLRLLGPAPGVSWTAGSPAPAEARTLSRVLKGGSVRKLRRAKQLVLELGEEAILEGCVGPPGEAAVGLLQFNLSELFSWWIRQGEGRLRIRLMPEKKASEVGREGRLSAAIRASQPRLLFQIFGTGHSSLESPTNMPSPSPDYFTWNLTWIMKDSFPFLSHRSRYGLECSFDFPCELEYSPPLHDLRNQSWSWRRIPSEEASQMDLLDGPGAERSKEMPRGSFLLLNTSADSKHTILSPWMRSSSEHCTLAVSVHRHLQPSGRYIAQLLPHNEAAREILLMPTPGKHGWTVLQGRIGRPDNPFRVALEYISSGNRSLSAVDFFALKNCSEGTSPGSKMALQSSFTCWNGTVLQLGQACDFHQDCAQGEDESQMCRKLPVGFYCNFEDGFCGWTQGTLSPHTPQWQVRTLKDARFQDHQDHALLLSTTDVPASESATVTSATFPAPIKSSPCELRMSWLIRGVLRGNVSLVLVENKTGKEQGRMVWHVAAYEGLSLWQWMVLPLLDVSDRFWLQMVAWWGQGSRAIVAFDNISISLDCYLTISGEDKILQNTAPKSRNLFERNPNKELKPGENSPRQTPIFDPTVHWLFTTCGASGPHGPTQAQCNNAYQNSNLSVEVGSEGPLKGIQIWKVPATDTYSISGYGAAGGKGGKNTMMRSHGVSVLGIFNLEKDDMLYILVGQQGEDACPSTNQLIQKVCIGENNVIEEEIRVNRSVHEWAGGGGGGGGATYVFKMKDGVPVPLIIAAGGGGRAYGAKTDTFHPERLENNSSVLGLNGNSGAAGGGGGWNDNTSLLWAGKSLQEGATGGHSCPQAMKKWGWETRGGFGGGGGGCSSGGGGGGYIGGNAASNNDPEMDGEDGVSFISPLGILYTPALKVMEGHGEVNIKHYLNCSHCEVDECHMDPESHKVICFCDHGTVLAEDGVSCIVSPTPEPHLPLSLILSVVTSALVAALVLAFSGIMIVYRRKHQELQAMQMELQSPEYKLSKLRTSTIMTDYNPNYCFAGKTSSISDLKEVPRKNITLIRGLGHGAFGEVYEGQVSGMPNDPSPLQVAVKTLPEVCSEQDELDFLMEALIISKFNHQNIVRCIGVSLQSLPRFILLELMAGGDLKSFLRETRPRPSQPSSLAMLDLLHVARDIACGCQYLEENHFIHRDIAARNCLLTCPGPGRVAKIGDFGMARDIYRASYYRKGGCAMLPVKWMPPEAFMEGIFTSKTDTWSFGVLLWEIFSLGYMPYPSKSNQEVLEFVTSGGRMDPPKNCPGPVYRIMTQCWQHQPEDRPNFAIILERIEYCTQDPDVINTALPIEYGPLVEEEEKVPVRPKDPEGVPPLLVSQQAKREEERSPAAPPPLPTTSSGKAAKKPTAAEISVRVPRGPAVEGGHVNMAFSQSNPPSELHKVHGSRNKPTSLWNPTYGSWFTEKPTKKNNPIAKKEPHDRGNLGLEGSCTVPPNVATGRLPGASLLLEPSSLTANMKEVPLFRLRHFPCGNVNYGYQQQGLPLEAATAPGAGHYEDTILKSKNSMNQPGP
In short: (§1)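 Unbound kinase was captured on immobilized affinity ligand and quantified by qPCR. Kd came from eleven serial 3-fold dilutions, as the mean of duplicates.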

[3] = target: Tyrosine-protein kinase JAK2 (Homo sapiens, UniProt O60674); assay: Inhibition of JAK2 in human HEK293 cells after 1 hr by competition binding assay; assay type: cell-based; in short: as §1
Tyrosine-protein kinase JAK2, sequence (O60674 whole entry): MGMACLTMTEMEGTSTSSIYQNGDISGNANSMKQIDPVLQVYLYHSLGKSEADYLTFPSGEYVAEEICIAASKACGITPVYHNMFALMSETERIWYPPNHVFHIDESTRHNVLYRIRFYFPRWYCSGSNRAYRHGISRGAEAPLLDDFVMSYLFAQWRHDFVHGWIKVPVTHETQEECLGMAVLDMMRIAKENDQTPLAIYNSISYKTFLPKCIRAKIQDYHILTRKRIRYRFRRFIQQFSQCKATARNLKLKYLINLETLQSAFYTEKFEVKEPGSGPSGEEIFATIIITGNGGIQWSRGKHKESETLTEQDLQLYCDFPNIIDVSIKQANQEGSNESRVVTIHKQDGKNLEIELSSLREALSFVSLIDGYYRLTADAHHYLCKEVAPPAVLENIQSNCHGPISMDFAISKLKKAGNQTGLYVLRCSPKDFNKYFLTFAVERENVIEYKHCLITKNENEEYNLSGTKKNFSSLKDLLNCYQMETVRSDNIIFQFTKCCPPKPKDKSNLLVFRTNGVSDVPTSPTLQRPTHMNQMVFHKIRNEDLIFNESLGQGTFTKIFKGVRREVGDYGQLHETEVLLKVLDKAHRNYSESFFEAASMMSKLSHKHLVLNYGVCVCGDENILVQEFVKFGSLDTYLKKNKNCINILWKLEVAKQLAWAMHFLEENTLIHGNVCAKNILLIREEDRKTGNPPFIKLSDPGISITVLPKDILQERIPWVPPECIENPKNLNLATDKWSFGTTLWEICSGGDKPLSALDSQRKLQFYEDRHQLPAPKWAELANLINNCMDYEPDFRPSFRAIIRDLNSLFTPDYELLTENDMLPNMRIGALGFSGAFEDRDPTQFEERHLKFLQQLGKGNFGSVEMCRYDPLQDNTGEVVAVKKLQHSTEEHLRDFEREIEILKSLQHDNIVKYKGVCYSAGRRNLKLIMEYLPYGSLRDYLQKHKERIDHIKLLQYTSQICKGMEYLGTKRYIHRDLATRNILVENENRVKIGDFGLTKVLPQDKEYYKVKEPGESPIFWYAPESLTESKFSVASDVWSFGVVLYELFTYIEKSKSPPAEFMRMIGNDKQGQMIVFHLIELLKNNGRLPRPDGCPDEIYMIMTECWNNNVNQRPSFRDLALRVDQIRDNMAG

HT-144 = assay: Cytotoxicity against human HT144 cells expressing BRAF V600E mutant after 72 hrs by cell titer blue assay; assay type: functional, cell-based; settings: HT-144, 72 h
In short: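 Cells were grown in ATCC-recommended media and kept overnight in 0.5% serum. They were then exposed to compound for 72 h, and Cell Titer Blue was added for 3 h. EC50 came from fluorometric concentration−response curves, run in duplicate and repeated at least once.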

[4] = Cmax in beagle dog at 10 mg/kg, po; assay type: ADME, organism-based, Canis lupus familiaris; parameters: dose 10 mg/kg, route oral; settings: in vivo
In short: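 Single-dose PK. Rats: male Sprague−Dawley, jugular-catheterized, 1 mg/kg iv in 3:1 PEG400/water (n = 2) and 10 mg/kg po in Pharmatek #6 (n = 3). Female athymic nude mice: 100 mg/kg po in Pharmatek #6 (n = 3). Beagle dogs and male cynomolgus monkeys (n = 3): crossover, 1 mg/kg iv and 10 mg/kg po in 22% HPβCD, overnight fast. Plasma LC-MS/MS to 24 h; noncompartmental parameters, mean ± SD.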

## COc1cc2ncnc(Oc3cccc(NC(=O)Nc4cc(C(C)(C)C(F)(F)F)on4)c3)c2cc1OC [CEP-32496]
[1]
  bioavailability: 94%
[2]
  pKd: < 5.00
[3]
  pKd: 5.33
HT-144
  pEC50: 6.64
[4]
  Cmax: 5.2 µM
